The values below come from ChEMBL document CHEMBL3525985, “Regiospecificity and stereospecificity of human UDP-glucuronosyltransferases in the glucuronidation of estriol, 16-epiestriol, 17-epiestriol, and 13-epiestradiol” (Drug Metab Dispos, 2013).

Structures are written as SMILES.

Common to all, as to assay type: ADME
Common to all, as to conditions: recombinant enzyme

Series [1] addresses T1, UDP-glucuronosyltransferase 2A1 (Homo sapiens, UniProt P0DTE4).
T1 sequence (P0DTE4 whole entry): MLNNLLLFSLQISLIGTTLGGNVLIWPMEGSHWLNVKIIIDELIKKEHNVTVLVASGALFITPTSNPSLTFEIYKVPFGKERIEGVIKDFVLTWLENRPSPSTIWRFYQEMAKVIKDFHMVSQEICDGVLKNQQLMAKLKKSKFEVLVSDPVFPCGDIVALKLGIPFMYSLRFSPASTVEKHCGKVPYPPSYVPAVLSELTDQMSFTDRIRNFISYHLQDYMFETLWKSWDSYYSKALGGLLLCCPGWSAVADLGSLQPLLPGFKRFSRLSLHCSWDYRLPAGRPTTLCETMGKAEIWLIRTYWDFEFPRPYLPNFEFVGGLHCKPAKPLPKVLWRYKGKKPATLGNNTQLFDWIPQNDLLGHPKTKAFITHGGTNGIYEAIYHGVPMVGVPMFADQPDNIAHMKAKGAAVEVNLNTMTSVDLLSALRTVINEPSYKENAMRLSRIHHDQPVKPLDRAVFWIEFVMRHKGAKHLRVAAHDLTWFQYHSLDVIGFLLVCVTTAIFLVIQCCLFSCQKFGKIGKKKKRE
The series can be described thus: Drug metabolism assessed as recombinant human C-terminal His-tagged UGT2A1-mediated estriol-16-glucuronide formation after 15 to 60 mins by Michaelis-Menten equation analysis in presence of UDPGA.

Series [2] deals with T2, UDP-glucuronosyltransferase 1A4 (Homo sapiens, UniProt P22310).
T2 sequence (P22310 whole entry): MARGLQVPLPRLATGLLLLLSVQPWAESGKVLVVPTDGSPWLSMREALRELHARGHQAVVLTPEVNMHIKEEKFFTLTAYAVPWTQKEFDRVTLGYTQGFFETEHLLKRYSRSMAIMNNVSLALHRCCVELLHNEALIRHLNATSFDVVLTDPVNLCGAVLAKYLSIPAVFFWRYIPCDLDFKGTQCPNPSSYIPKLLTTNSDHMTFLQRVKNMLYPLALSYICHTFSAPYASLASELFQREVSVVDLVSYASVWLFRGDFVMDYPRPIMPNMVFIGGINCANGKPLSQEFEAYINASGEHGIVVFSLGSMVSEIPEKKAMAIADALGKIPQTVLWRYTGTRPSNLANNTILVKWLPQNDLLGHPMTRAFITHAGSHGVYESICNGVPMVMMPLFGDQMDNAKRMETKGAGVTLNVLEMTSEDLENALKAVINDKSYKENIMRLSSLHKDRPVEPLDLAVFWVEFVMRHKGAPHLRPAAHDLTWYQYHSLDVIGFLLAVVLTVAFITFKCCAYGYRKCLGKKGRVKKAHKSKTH
The series can be described thus: Drug metabolism assessed as recombinant human C-terminal His-tagged UGT1A4-mediated estriol-16-glucuronide formation after 15 to 60 mins by Michaelis-Menten equation analysis in presence of UDPGA.

In series [3] the target is T1, UDP-glucuronosyltransferase 2A1. The series can be described thus: Drug metabolism assessed as recombinant human C-terminal His-tagged UGT2A1-mediated 13-epiestradiol-3-glucuronide/13-epiestradiol-17-glucuronide formation at 200 uM after 15 to 60 mins by HPLC analysis in presence of UDPGA. In short, it runs like this:
(§1)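 Screening at a single substrate concentration of 200 μM, in triplicate. The reaction used 5 or 50 µg of UGT-enriched insect cell membranes in 50 mM phosphate pH 7.4 with 10 mM MgCl₂ and 5 mM UDPGA, 10% final DMSO. Incubation was 15–60 min at 37°C. Perchloric acid stopped the reaction and supernatants were analysed by HPLC. Controls lacked UDPGA. Rates were normalized to relative UGT expression level.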

The target of series [4] is T3, UDP-glucuronosyltransferase 1A3 (Homo sapiens, UniProt P35503).
T3 sequence (P35503 whole entry): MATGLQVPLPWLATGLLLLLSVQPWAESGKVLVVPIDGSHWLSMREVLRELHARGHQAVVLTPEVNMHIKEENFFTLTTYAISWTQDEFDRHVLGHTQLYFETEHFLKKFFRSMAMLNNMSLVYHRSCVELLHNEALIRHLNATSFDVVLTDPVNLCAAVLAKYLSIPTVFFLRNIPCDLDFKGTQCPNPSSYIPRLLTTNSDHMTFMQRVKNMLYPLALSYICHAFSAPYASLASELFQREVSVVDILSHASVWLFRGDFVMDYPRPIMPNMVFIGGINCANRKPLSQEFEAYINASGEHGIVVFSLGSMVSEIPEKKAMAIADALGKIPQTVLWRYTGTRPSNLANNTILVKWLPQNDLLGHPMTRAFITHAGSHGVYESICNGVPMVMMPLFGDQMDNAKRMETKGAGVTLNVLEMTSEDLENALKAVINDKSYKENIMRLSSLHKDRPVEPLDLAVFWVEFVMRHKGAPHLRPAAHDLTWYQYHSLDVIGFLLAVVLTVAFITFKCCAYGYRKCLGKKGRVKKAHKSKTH
Put plainly: Drug metabolism assessed as recombinant human C-terminal His-tagged UGT1A3-mediated 17-epiestriol-3-glucuronide formation at 200 uM after 15 to 60 mins by HPLC analysis in presence of UDPGA. The gist of the method:
as §1

In series [5] the target is T4, UDP-glucuronosyltransferase 2B7 (Homo sapiens, UniProt P16662).
T4 sequence (P16662 whole entry): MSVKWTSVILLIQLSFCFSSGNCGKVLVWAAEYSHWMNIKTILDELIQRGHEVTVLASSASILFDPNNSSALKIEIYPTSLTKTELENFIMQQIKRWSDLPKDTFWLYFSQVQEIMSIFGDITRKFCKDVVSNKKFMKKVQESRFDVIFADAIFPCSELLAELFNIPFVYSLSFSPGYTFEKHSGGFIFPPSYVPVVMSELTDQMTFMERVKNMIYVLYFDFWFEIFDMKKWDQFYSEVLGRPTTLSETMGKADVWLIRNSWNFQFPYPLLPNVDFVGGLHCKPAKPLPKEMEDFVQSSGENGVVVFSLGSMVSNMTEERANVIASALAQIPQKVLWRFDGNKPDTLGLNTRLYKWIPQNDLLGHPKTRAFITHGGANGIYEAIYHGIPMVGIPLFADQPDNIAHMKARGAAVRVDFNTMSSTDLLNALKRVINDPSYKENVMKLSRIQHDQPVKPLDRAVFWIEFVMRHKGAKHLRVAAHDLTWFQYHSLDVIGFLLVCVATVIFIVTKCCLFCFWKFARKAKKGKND
The series can be described thus: Drug metabolism assessed as recombinant human C-terminal His-tagged UGT2B7-mediated estradiol-17-glucuronide formation at 200 uM after 15 to 60 mins by HPLC analysis in presence of UDPGA. In short, it runs like this: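 Membranes (5 or 50 µg) from insect cells expressing His-tagged UGT2B7, with 200 µM aglycone in 50 mM phosphate pH 7.4, 10 mM MgCl₂, 5 mM UDPGA and 10% DMSO (final), 15–60 min at 37°C. Stopped with perchloric acid on ice, supernatant run on HPLC. Done in triplicate with no-UDPGA controls; rates normalized to relative UGT expression.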

Consider `C[C@]12CC[C@@H]3c4ccc(O)cc4CC[C@H]3[C@@H]1C[C@@H](O)[C@@H]2O` [ESTRIOL], for which the Drug metabolism in series [1] and in series [2] was 4 pmol/min/mg in each case.
For `C[C@@]12CC[C@@H]3c4ccc(O)cc4CC[C@H]3[C@@H]1CC[C@@H]2O`, the Drug metabolism result in series [3] was “metabolite_detected”.
On to `C[C@]12CC[C@@H]3c4ccc(O)cc4CC[C@H]3[C@@H]1C[C@@H](O)[C@H]2O`, for which, in series [4], the Drug metabolism entry is reported as “metabolite_detected”.
With `C[C@]12CC[C@@H]3c4ccc(O)cc4CC[C@H]3[C@@H]1CC[C@@H]2O` [ESTRADIOL], the Drug metabolism entry in series [5] was “metabolite_detected”.
